Source: ChEMBL document CHEMBL1142655, “Cytotoxicity of cis-platinum(II) conjugate models. The effect of chelating arms and leaving groups on cytotoxicity: a quantitative structure-activity relationship approach” (J Med Chem, 2005)

Key:
[1] = system: A2780; assay: Inhibitory concentration against human A2780 ovarian adenocarcinoma cell line; assay type: functional, cell-based
Method in brief: (§1)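 Cells kept in RPMI1640 with 10% fetal calf serum, 2 mM L-glutamine and 1% antibiotics at 37 °C, 5% CO2. Cp8 subline was derived by chronic cisplatin exposure. 1 × 10^3 cells/well grew 24 h, then were exposed to 0-500 µM final for 120 h (DMSO ≤0.1% final). MTT was read after 3 h, A570. Run three times in quadruplicate. IC50 from nonlinear regression; mean ± SE.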

[2] = system: A2780; assay: Inhibitory concentration against cisplatin-resistant A2780 human ovarian adenocarcinoma cell line; assay type: functional, cell-based; method in brief: as §1

IC50 [1]	IC50 [2]	Substance
5.55 µM	118 µM	DICHLORO(ETHYLENEDIAMINE) PLATINUM (II)
1.37 µM	45 µM	CISPLATIN
7.66 µM	123 µM	CARBOPLATIN
0.48 µM	6.62 µM	OXALIPLATIN
